T cruzi repl: inhibitors of intracellular T. cruzi growth, primary screen, luminescence, NIH3T3 host cells | inhibition, % (no concentration beside the values) | T. cruzi beta-gal in NIH3T3, 90 h | 300,000 tested, 1.4% active;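 active = mean inhibition across valid replicates above about 55%, limit read from the data; inconclusive = mean below that limit but half or more replicates reach it; inactive = mean below it, under half of replicates reach it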;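 note: signal also drops with host cell toxicity which is not excluded here; 0% = plate median of DMSO wells and 100% = zero luminescence signal; higher percent means less beta-gal luminescence so fewer parasites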
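System – NIH/3T3 host cells with β-galactosidase reporter T. cruzi · Doses – single 50 nL compound addition per well in DMSO · Reagent – 5000 T. cruzi trypomastigotes/well · Medium – Low-serum DMEM with 2% FBS · Timing – ≥90 h infection period, 3 h prior cell attachment · Evaluation – parasite load inhibition, % · Technique – GalScreen luminescence, 60 min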
CaV13 FRET inh: Primary screen for inhibitors of IQ motif and Ca2+-dependent inactivation inhibitor domain binding in CACNA1D, Förster resonance energy transfer in living cells, …; HEK cells, CFP/YFP FRET ICDI-IQ, plate reader, 10 min; percent FRET-ratio fall versus neutral wells; inhibition, % at 12.3 µM; 340,000 tested, 0.098% active; AID 743397;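 active = mean replicate inhibition of at least 30% and at least 1% of replicates passing that level; inconclusive = only one of the two criteria is met; inactive = neither criterion is met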;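 note: 0% = median of the neutral control wells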
PvdQ inh: P. aeruginosa PvdQ acylase inhibitors, primary screen, biochemical, fluorescence, plate reader and imaging, single point; PvdQ acylase [Pseudomonas aeruginosa LESB58]; purified PvdQ acylase; inhibition, % at 10 µM; 340,000 tested, 0.063% active; in the data active = inhibition above about 30%, passing the limit was not always enough; inconclusive = no clear call, values can overlap the other calls;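 note: 0% = vehicle neutral wells and 100% = reference inhibitor wells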
N-glyco inh: increase of ERlucT glycosylation luciferase signal, primary screen, N-linked glycosylation inhibitor project, D54 ERlucT cells, luminescence, set 2; AID 588692, 2011; 360,000 tested, 0.23% active; reporter increase, % at 12.5 µM; D54 ERlucT glycosylation luciferase reporter, 24 h; percent of 100 nM tunicamycin response;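 active = mean luciferase reporter signal, scaled so untreated is 0 and the glycosylation-blocking control 100, at or above a set limit in every replicate; inconclusive = mean reaches the limit but not every replicate does; inactive = mean below the limit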;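 note: luciferase carries N-glycosylation sites so blocking glycosylation raises the light; 0% = median of neutral control wells and 100% = median of 100 nM tunicamycin wells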
PfHsp90 yeast 2: growth inhibition of PfHsp90-expressing yeast, primary screen, antimalarial PfHsp90 inhibitor project, S. cerevisiae, BacTiter-Glo luminescence, single point, set 2 | BacTiter-Glo ATP, 48 h; yeast lacking PDR1 and PDR3 efflux regulators | inhibition, % at 9.4 µM | 310,000 tested, 0.32% active | AID 504621, 2011;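 active = every replicate shows inhibition above about 80%, whatever the replicate mean, limit read from the data; inconclusive = mean inhibition reaches the set limit but some replicate falls short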;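 note: 0% = DMSO neutral controls and 100% = 20 µM radicicol positive controls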
HSF-1 act: HSF-1 activators, primary screen, NIH3T3-HGL cells, MG132 stress, luminescence, single point; NIH3T3-HGL HSF-1 luciferase reporter, 8 h; 100% = twice DMSO control signal; activation, % at 9 µM; 300,000 tested, 1.7% active;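 active = mean replicate activation of at least 50% with a set share of replicates each reaching 50%; inconclusive = only one of those two conditions met; inactive = mean below 50% and too few replicates reaching it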;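 note: 0% = median of the neutral control wells and 100% = twice that signal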
Numbers without * were called inactive; ? = inconclusive; . = no result given. In the library only some 3% were active in any assay of this set; here they are far more common.

SMILES	T cruzi repl	CaV13 FRET inh	PvdQ inh	N-glyco inh	PfHsp90 yeast 2	HSF-1 act
Nc1nc2c(s1)COc1ccccc1-2	-18.7	-4.5	-8.7	2.4	-10.6	2.1
CCN(CC)CCN1CCN(c2cncc(-c3ccc4ccccc4c3)n2)CC1	.	-6.0	.	-5.4	.	.
C[C@@H]1COc2cccc(N3CCC[C@@H]3CO)c2S(=O)(=O)N1	.	-7.2	.	.	.	.
O=C(CCl)Nc1cc(-c2ccccc2)nn1-c1ccccc1	12.6	-3.5	-7.9	?	4.5	48.0
O=C(/C=C/c1ccccc1Cl)c1ccccc(=O)c1O	57.9*	-8.1	-2.8	18.9	95.9*	4.7
CCc1ccc(-c2cn3c(n2)SCC3)cc1	-1.4	-4.2	-17.8	-5.3	24.0	51.1*
O=C(Nc1ccccc1Cl)c1cc2ccccc2o/c1=N\O	-40.4	-3.1	-18.5	-5.5	8.4	72.4*
CCCCN1C(=O)C(CC(=O)NC2CCCCC2)CC(C(=O)N2CCCCCC2)=C1C (centres undefined)	.	-13.0	.	.	.	.
Cc1ccc2nc(-c3ccccc3)c(Cc3ccccc3C(F)(F)F)n2c1	.	-6.4	.	-4.2	.	.
CC(C)SC1=NC(C)(C)C=C(/C=C/c2ccc(Cl)cc2Cl)N1	17.7	-2.7	-9.9	0.6	3.7	82.4*
Cc1ccccc1NS(=O)(=O)c1ccc2c3c(cccc13)C(=O)N2C	17.2	-6.9	-7.5	42.3*	-15.7	35.1
CCn1c(=N)n(CC(=O)c2cccc([N+](=O)[O-])c2)c2ccccc21	0.5	-10.5	-6.8	3.8	-5.5	0.5
COc1cccc2c(=O)c3c(cnn3C)n(C)c12	4.1	35.3*	-28.2	6.2	-12.4	-3.3
COc1ccccc1Nc1nc(NCC2CCCO2)c2ccccc2n1 (centres undefined)	64.3*	-4.3	-13.5	-2.8	-17.8	1.7
Cc1nnnn1/C(=C\c1ccccc1)C(=O)OCC(=O)NC1CCCCC1	-35.9	-5.4	-16.0	8.0	1.7	78.0*
Nc1c(C(=O)Nc2ccccc2)c2nc3ccccc3nc2n1-c1ccc(O)cc1	58.6*	2.5	7.2	-4.7	8.9	5.3
O=C1/C(=C/c2ccc([N+](=O)[O-])cc2)Oc2cc(O)ccc21	-8.5	-4.2	69.3*	1.3	-14.6	72.6*
c1ccc(CNc2nc3ccccc3[nH]2)cc1	19.4	-7.0	-8.9	-4.3	28.3	27.2
CCCn1c2c(c(O)c(C(=O)Nc3ccc(OC)cc3)c1=O)CCCC2	61.2*	-6.7	2.8	-1.8	18.4	38.3
CN(C)c1ccc(C=c2c3cc([N+](=O)[O-])ccc3n3c2cc(-c2ccccc2)[n+]3C)cc1	.	-6.9	-4.1	-8.5	18.9	.
COCc1cc(C)nc(SCC(=O)Nc2ccccc2C)c1C#N	-2.9	-4.1	-10.0	0.7	10.8	-3.1
COC(=O)[C@]12C[C@H](CC(=O)NCC3CCCCC3)C(=O)N(CCC3=CCCCC3)C1=C[C@H](COCc1ccccc1)O[C@@H]2C	.	-3.6	.	.	.	.
COc1cc(C(C)=O)ccc1OCc1nnc(-c2ccccc2Br)o1	0.4	-4.1	-12.0	0.9	1.7	23.2
Cc1ccc(C(=O)CNc2ccc(Cl)cc2)cc1	-44.6	-1.2	3.7	3.8	1.1	36.0
CC(=O)N1CCC(C(=O)N2c3ccccc3N=C(c3ccc(C(F)(F)F)cc3)C2C(=O)NC(C)C)CC1 (centres undefined)	.	-10.0	.	.	.	.
SMILES	T cruzi repl	CaV13 FRET inh	PvdQ inh	N-glyco inh	PfHsp90 yeast 2	HSF-1 act
Cc1cc(N/C=C/C(=O)c2ccc(Br)cc2)no1	13.0	-9.4	14.8	0.7	4.2	55.5*
Cn1c(=O)c2c(nc(N/N=C/c3ccc(OC(=O)c4ccco4)cc3)n2Cc2ccc(F)cc2)n(C)c1=O	4.1	-4.0	10.8	11.6	-3.8	55.5*
O=C(Nc1ccc(NC(=O)c2ccco2)c(Cl)c1)c1ccccc1	-6.4	4.4	6.5	1.8	6.0	31.0
O=C(O)c1cccc2c1-c1ccc(Cl)cc1C2=O	.	-4.7	-5.8	-0.1	-40.2	.
COc1ccc(N2CCN(C(=O)c3ccc(Br)o3)CC2)cc1	0.2	-5.3	42.5*	2.6	0.2	16.0
O=C(O)[C@@H]1CCCN1S(=O)(=O)c1cccc(S(=O)(=O)N2CCC[C@H]2C(=O)O)c1	-8.0	68.3*	-0.2	1.2	10.7	1.8
O=C(Nc1cccc(NC(=O)c2cccs2)c1)c1ccc([N+](=O)[O-])o1	68.3*	-13.9	-12.3	59.3*	-39.7	77.5*
CCCCN1C(=O)C(CC(=O)NC2CC2)CC(C(=O)N(CC)CC)=C1C (centres undefined)	.	-5.0	.	-0.8	.	.
O=C1CC(Sc2nnnn2-c2ccccc2)C(=O)N1c1cccc(Cl)c1 (centres undefined)	-7.3	.	5.4	-1.4	-5.7	11.4
CC(C)(CC1(C)NC(=O)NC1=O)OCc1ccccc1 (centres undefined)	.	-7.5	-10.3	2.8	16.9	.
NC(Cc1ccc(Cl)cc1)c1csc(Nc2ccc(C(=O)NCCCO)cn2)n1 (centres undefined)	.	-3.5	.	7.7	.	.
Cc1noc2ncnc(Sc3ccc(Cl)cc3)c12	36.1	0.7	-7.4	20.0	.	71.6*
CCOC1=C2CN(S(=O)(=O)c3ccc(C)cc3)[C@H](c3cccc(Cl)c3)C[C@@H]2N(S(=O)(=O)c2ccccc2[N+](=O)[O-])[C@H](c2ccccc2)C1	.	-3.2	.	-0.2	.	.
Cc1sc(NC(=O)c2ccco2)c(C(c2cccnc2)N2CCN(c3ccc(F)cc3)CC2)c1C (centres undefined)	56.9*	-6.5	10.9	-8.0	-4.9	-13.5
COc1ccc(S(=O)(=O)N2CCOCC2)cc1NC(=O)c1ccc(SC)cc1OC	.	-5.4	.	6.5	.	.
COCCC(=O)N1CCOCC1c1cc(C(=O)NCc2ccccc2)no1 (centres undefined)	.	-4.6	.	-0.2	.	.
O=C(N/N=C/c1ccc(-c2ccc([N+](=O)[O-])cc2)o1)C(O)c1ccccc1 (centres undefined)	3.4	-51.2	-3.7	-1.5	-27.4	-4.9
CCOC(=O)c1cnc(-n2nc(C)cc2C)nc1NC1CCCCC1	76.3*	-7.3	12.5	-9.4	70.6	-7.5
O=C(CSc1nc2nc(-c3cccs3)cc(C(F)(F)F)c2c(=O)[nH]1)C(F)(F)F	-3.0	-20.6	-6.8	36.6*	10.9	-11.7
COc1ccc(NC(=O)COC(=O)C2CCCN2C(=O)OC(C)(C)C)cc1Cl (centres undefined)	.	-5.2	.	0.3	.	.
O=C(Nc1ccncc1)Nc1cccc(Cl)c1Cl	65.8*	-6.4	-1.8	2.6	-2.2	-1.1
Cc1noc(C)c1COC(=O)c1ccccc1Oc1ccccc1	-2.0	-4.7	-7.0	0.7	-11.6	56.7*
CN(C)CCCNC(=O)c1cc2c3ccccc3n(C)c2s1	74.3*	.	6.0	-1.9	9.5	-12.4

Source: PubChem BioAssay
